Autophagy mod – alters autophagy in cells; actives 0.98% (n = 190,000); MEF GFP-LC3 puncta imaging; test concentration mostly 10 µM; calls only at 10 µM (by protocol);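 active = percentage of spot-positive cells more than 3 SD above its plate mean, without a fluorescence outlier flag or 80% toxicity; inconclusive = no clear call, values can overlap the other calls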
PKD1 kinase inh – PKD1 (human) kinase inhibition; inhibition, % (concentration not given with the values); actives 0.056% (n = 200,000); Q15139; PKD1 kinase fluorescence polarization assay; in the data active = inhibition above about 50%
Insulin prom inh – TRM-6 insulin promoter activity inhibition; actives 0.9% (n = 130,000); inhibition, % at 2 µM; TRM-6 cells (human fetal islet line), insulin promoter-eGFP reporter, imaging; reporter expression induced with tamoxifen;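 active = inhibition above the mean plus 3 SD, with well images judged a real hit on visual review, cut at about 60% in these data, passing the limit was not always enough; inconclusive = inhibition over the cutoff but images rejected on review; inactive = inhibition not above the cutoff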
Insulin prom up – MIN6 insulin promoter up-regulation; MIN6 insulin promoter-GFP reporter, high-content imaging; hits give high values; z-score at 5 µM; actives 0.3% (n = 190,000); AID 1625;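 active = z-score above 3 at 5 µM with at least 500 cells counted in the well; inconclusive = wells under 500 cells, flagged as cytotoxic or low count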
Arbovirus anti – arbovirus infection inhibition; arbovirus infection cell-based antiviral screen; inhibition, % at 10 µM; actives 0.37% (n = 200,000); AID 1251; in the data active = inhibition above about 30%
RBBP9 inhibitor – inhibitors of human serine hydrolase RBBP9; recombinant RBBP9, FP-Rh probe fluorescence polarization; inhibition, % at 7.94 µM; actives 0.2% (n = 220,000); AID 1515;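 active = inhibition above the campaign mean of all tested compounds plus 3 SD, cut at about 14% in these data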
Target sequence (O75884 whole entry, looked up): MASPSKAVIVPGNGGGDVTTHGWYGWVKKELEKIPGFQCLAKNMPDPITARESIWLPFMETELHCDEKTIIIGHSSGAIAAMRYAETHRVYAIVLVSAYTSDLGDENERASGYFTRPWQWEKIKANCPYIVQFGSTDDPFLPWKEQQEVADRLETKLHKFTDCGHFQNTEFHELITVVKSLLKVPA
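Test system: recombinant human RBBP9. Quantity: 2.5 µM RBBP9 dispensing solution, before mixing. Detection: FP readout at 525/598 nm. Reagent: Serine-hydrolase probe FP-Rh, 375 nM pre-mixing. Measure: % inhibition. Control set: DMSO-treated enzyme wells and wells lacking RBBP9. Buffer or medium: Tris-NaCl-Pluronic buffer, pH 8.0. Times: preincubation 30 min plus labeling 45 min at 25 °C.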
Numbers stand for hits; i = inactive; ? = inconclusive; nt = no result shown; + = active, no number. Shown are actives, neighbours in structure and some others; about 2.1% of the full set was active somewhere.

SMILES	Autophagy mod	PKD1 kinase inh	Insulin prom inh	Insulin prom up	Arbovirus anti	RBBP9 inhibitor
CCOC(=O)c1sc(NC(=S)NC(=O)c2cccc(Cl)c2)c(C(=O)OCC)c1C	i	i	i	i	37	i
Nc1c2c(nc3ccc(Br)cc13)N(Cc1ccccc1)CC2	i	i	69	nt	i	i
CCCCN(CC)CCNC(=O)c1cc2c(C)nc3ccccc3c2o1	nt	i	nt	nt	i	i
Cn1cnnc1SCC(=O)N1N=C(c2ccc(Cl)cc2)CC1c1ccco1 (stereo not given)	i	i	nt	i	i	i
COc1ccc(C2=NOC(C(=O)NCc3ccc(F)cc3)C2)cc1OC (stereo not given)	i	i	i	i	i	i
COc1ccc2nc(C)cc(SCC(=O)Nc3c(C)cccc3C)c2c1	i	i	nt	i	i	i
COC(=O)c1ccc2c(=O)n(CC3CCCO3)c(SCC(=O)Nc3ccccc3OC)nc2c1 (stereo not given)	+	i	nt	i	i	i
CCCCCCC(=O)N(O)C1CC(=O)N(c2ccc(Br)cc2)C1=O (stereo not given)	i	i	nt	i	i	i
CCOC(=O)c1c(-c2cccs2)csc1NC(=O)COC(=O)c1c(C)noc1C	i	i	nt	nt	i	i
COc1ccccc1[C@@H]1C(c2ccc(F)cc2)=NN(c2ccccc2)[C@H]1C(=O)N1CCOC1=O	+	i	i	i	i	i
O=C(Cn1nc(-c2ccccc2)c2ccccc2c1=O)Nc1cccnc1	i	i	76.7	i	i	i
CC(=O)Nc1ncc(Cc2cccc(Cl)c2Cl)s1	i	i	nt	i	i	i
O=C(Nc1c2c(nc3ccccc13)CCCC2)c1ccccc1F	i	i	64	i	i	i
CCc1ccc2[nH]c(=O)c(CN(CCN(CC)CC)C(=O)Nc3ccccc3OC)cc2c1	+	i	nt	i	i	i
Cc1ccc(-c2csc3nc4c5ccccc5c(NCCCN5CCOCC5)nn4c(=O)c23)cc1	i	i	nt	i	i	i
CC(Cc1ccsc1)NC(=O)CCc1nnc(COc2ccccc2)o1 (stereo not given)	i	i	nt	i	i	i
CCOC(=O)C1CCCN(C2CC(=O)N(c3ccc(C)cc3)C2=O)C1 (stereo not given)	i	i	68	i	i	i
Cc1nn(-c2ccccc2)c(Cl)c1/C=N/Nc1ccc(Cl)c(C(=O)O)c1	i	i	i	nt	89	i
Cc1nc(Cl)nc(N(C)c2ccccc2)c1[N+](=O)[O-]	nt	nt	nt	i	nt	i
CN(Cc1ccccc1)C(=O)CN(C1CCCCC1)S(C)(=O)=O	i	i	i	i	i	i
CC(Nc1nc(N2CCNCC2)nc2ccccc12)c1ccccc1 (stereo not given)	+	i	i	i	i	i
COc1ccc(C2NC(=S)NC(C)=C2C(=O)c2ccccc2)cc1OC (stereo not given)	i	i	nt	i	i	i
COc1ccc(C2NC(=S)NC(C)=C2C(=O)Nc2ccccn2)cc1OC (stereo not given)	+	i	nt	i	i	i
CCc1ccc(/C=C2/C(=O)N(c3ccccc3)C(=S)N2CC(=O)OC)s1	+	i	nt	i	i	i
CCOC(=O)c1c(C)oc2c1c(CN1CCN(C(=O)OCC)CC1)c(O)c1ccccc12	i	i	i	i	i	i
SMILES	Autophagy mod	PKD1 kinase inh	Insulin prom inh	Insulin prom up	Arbovirus anti	RBBP9 inhibitor
CC1CCCN(c2nc3c(c(=O)n(C)c(=O)n3C)n2CCSc2nc3ccccc3s2)C1 (stereo not given)	i	i	nt	3.2	i	i
COc1ccc(NC(=S)NC(NC(=O)c2cccc(C)c2)C(Cl)(Cl)Cl)c([N+](=O)[O-])c1 (stereo not given)	+	i	i	nt	i	i
CC1CCc2cccc3c2N1c1cc(C#N)c(C#N)cc1O3 (stereo not given)	+	i	i	nt	i	i
O=C(CSc1nnc(-c2ccncc2)n1Cc1ccccc1)NC1CCCCC1	nt	nt	nt	i	nt	i
O=C(Nc1nc2ccccc2s1)C1CC(=O)N(c2ccc(Cl)cc2)C1 (stereo not given)	i	i	i	i	i	i
COc1cc([C@@H]2c3cc4c(cc3[C@@H](O)[C@@H](CO)[C@@H]2CO)OCO4)cc(OC)c1O[Si](C)(C)C(C)(C)C	nt	nt	nt	i	nt	nt
Oc1ccccc1CN1CCCN(Cc2ccccc2O)C1	+	i	i	i	69.9	i
CCN1CC=C2C(C#N)=C(N)C(C#N)(C#N)C(CCc3ccccc3)C2C1 (stereo not given)	+	i	i	nt	i	i
CCSc1nc2c(sc3nc(C)cc(C)c32)c(=O)[nH]1	i	i	i	i	37	i
Cc1ccc(OCCN2C(=O)C(=O)c3cc(C)ccc32)cc1	+	i	i	nt	i	i
Cc1cc(C)n(-c2nc3ccccc3c(=O)n2OCC(=O)OCc2ccccc2)n1	+	i	i	i	i	i
CCC(=O)Nc1ccc2c(c1)nc1n2CCSC1	i	i	nt	i	i	i
CC(C)[C@H](NC(=O)NCc1ccc(Cl)cc1)C(=O)O	i	i	i	i	i	i
COc1cccc(NC(=O)CSCC(=O)Nc2ccccc2)c1	i	i	i	nt	i	i
COc1ccc(-n2c(Cc3cccn3C)nnc2SCC(=O)NCc2ccccc2Cl)cc1	+	i	nt	i	i	i
CCOC(=O)c1ccc(NC(=O)c2ccc(NS(C)(=O)=O)cc2)cc1	i	i	i	i	i	i
O=C1CC(=O)N(CCNc2ncc(C(F)(F)F)cc2Cl)C(=O)N1	i	i	i	i	i	i
C=CCNC(=O)C1CC2Cn3c(nc4cc5ccccc5cc43)C2N1C (stereo not given)	nt	nt	nt	4.44	nt	nt
Cc1ccc(Nc2c(-c3ccc(N4CCOCC4)cc3)nc3ncccn23)cc1C	i	i	?	i	i	i
Cc1cc(C)nc(NS(=O)(=O)c2ccc(N/C=C\C(=O)c3ccc(Cl)cc3)cc2)n1	i	i	70.0	i	i	i
O=C(O)CC/C(=C\c1ccc(N2CCCC2)c([N+](=O)[O-])c1)c1nc2ccccc2s1	i	i	i	i	54	i
O=[N+]([O-])c1ccc(NCCNCCOc2nonc2-c2ccccc2)c([N+](=O)[O-])c1	i	i	i	i	30.4	i
CCCn1nnc(NC(=O)COc2cc(C)ccc2C(C)C)n1	i	i	i	i	i	i
CC(C)c1nc(SCc2ccccn2)c2c(=O)n(C)c(=O)n(C)c2n1	i	i	nt	i	i	i
Cc1ccc(NCc2cccnc2)c(Br)c1	i	i	67	i	i	i
SMILES	Autophagy mod	PKD1 kinase inh	Insulin prom inh	Insulin prom up	Arbovirus anti	RBBP9 inhibitor
CCN1C(=O)CC(N2CCN(c3ccc(C(=O)c4ccncc4)cc3)CC2)C1=O (stereo not given)	i	i	70	i	i	i
COc1ccc(N2CCN(C(=O)c3cc4c(-c5cccc(OC)c5)nn(C)c4s3)CC2)cc1	+	i	nt	i	i	i
Cc1cc(C)n(-c2nc(-c3ccccc3)cs2)n1	i	i	nt	i	i	i
CC(C)C(C)(C#N)NC(=O)CSc1nnc(C(F)(F)F)n1C (stereo not given)	i	i	i	3	i	i
CCc1nccn1S(=O)(=O)c1cc(Br)ccc1OC	i	i	i	i	i	i
Cc1cc(N2CCCCC2)nc(N)n1	i	i	i	i	i	i
CCN1C(=O)C2(C(C#N)=C(N)Oc3n[nH]c(-c4ccc(Cl)cc4)c32)c2ccccc21 (stereo not given)	i	i	i	i	i	i
